Results on 13 compounds are retold here after ChEMBL document CHEMBL3085708, “Identification and profiling of 3,5-dimethyl-isoxazole-4-carboxylic acid [2-methyl-4-((2S,3'S)-2-methyl-[1,3']bipyrrolidinyl-1'-yl)phenyl] amide as histamine H(3) receptor antagonist for the treatment of depression” (Bioorg Med Chem Lett, 2013).

A word on the pKa: it is the negative logarithm of the acid dissociation constant. By Ki is commonly meant a dissociation constant, usually derived from enzyme kinetics or from competition with a known ligand.

Calls of active or inactive are those of the source. The calls are words filed in the database; no cut-off is given here.

System in the first data set: not listed separately
Nature of the data set: Dissociation constant, pKa of the compound. The class given is physicochemical.
On to `Cc1cc(N2CC[C@H](N3CCC[C@@H]3C)C2)ccc1NC(=O)c1cc(F)ccc1C`, for which the pKa worked out at 10.1. On the same count and under the same terms, as for `Cc1nc(N2CC[C@H](N3CCC[C@@H]3C)C2)ccc1NS(=O)(=O)c1ccc(F)c(F)c1`, the figure is 10; as for `Cc1nc(N2CC[C@H](N3CCC[C@@H]3C)C2)ccc1NC(=O)Cc1ccccc1`, 9.9. Same read-out and setting: then `Cc1cc(N2CC[C@H](N3CCC[C@@H]3C)C2)ccc1NC(=O)c1cc(C)n(C)n1`, with 10.1.

Take `Cc1cc(C(=O)Nc2ccc(N3CC[C@H](N4CCC[C@@H]4C)C3)cc2C)on1`: the pKa stood at 10.1. In turn, `Cc1nc(N2CC[C@H](N3CCC[C@@H]3C)C2)ccc1NC(=O)c1cccc2ccccc12` showed a pKa of 9.9.

`Cc1nc(C(=O)Nc2ccc(N3CC[C@H](N4CCC[C@@H]4C)C3)cc2C)co1` registered a pKa of 10.1. Compound `Cc1cc(C(=O)Nc2ccc(N3CC[C@H](N4CCC[C@@H]4C)C3)cc2C)n[nH]1` registered a pKa of 12.1.

For `Cc1cc(N2CC[C@H](N3CCC[C@@H]3C)C2)ccc1NC(=O)c1ccco1`, the pKa amounted to 10.1. Same read-out and setting: then `Cc1cccc(C(=O)Nc2ccc(N3CC[C@H](N4CCC[C@@H]4C)C3)cc2C)n1`, with 10.1; and `Cc1nc(N2CC[C@H](N3CCC[C@@H]3C)C2)ccc1NC(=O)c1ccccc1`, with 9.9; and `Cc1cc(N2CC[C@H](N3CCC[C@@H]3C)C2)ccc1NC(=O)c1ccoc1`, with 10.1.

Another data set deals with Rattus norvegicus. Briefly: Antidepression-like activity in rat assessed as decrease in immobility time at 60 mg/kg, po by forced swimming test. Type of data set: functional, organism-based. Set-up: dose 60 mg/kg. An outline of the steps:
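Rat forced-swim test, immobility time as read-out. Test agent given po in MC/0.6% + H2O at 1, 3 and 10 mg/kg; imipramine reference at 60 mg/kg po.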
On to `CN(C)CCCN1c2ccccc2CCc2ccccc21`, for which the result was Active.

In the next data set the target is Histamine receptor H3 (Macaca mulatta, UniProt Q865E1). Briefly: Displacement of [3H]N-alpha-methylhistamine from recombinant rhesus monkey histamine H3 receptor transfected in CHO cells after 1 hr by scintillation counting analysis. The class given is cell-based. An outline of the steps: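 Membranes from CHO cells stably expressing recombinant rhesus monkey H3 receptor; displacement of [3H]N-α-methyl-histamine, reported as Ki.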
Chain of Histamine receptor H3 (Q865E1 whole entry): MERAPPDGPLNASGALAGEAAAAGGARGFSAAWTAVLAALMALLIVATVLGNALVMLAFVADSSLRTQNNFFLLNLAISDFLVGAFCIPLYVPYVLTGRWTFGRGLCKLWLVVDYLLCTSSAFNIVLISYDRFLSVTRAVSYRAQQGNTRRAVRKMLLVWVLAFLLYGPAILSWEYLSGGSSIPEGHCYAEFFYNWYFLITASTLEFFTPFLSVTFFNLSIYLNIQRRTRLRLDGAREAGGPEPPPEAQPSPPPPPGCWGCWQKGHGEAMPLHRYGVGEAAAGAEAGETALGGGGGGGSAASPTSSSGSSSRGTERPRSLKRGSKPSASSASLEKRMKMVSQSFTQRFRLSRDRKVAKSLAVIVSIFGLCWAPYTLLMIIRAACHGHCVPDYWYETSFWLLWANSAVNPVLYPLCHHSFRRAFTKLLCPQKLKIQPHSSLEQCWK
For the compound `Cc1cccc(C(=O)Nc2ccc(N3CC[C@H](N4CCC[C@@H]4C)C3)cc2C)n1`, the Ki is 1.4 nM.

In the case of `Cc1nc(N2CC[C@H](N3CCC[C@@H]3C)C2)ccc1NC(=O)c1ccccc1`, the Ki amounted to 3 nM.
